The values below come from PMC8819215 (Iranian Journal of Public Health, 2021).

Data set [1] relates to parasites. As to conditions: cited from earlier work.
The subject of data set [2] is J774A.1 macrophages cell line. As to the kind of experiment: Cytotoxicity. The data set is classed as cell-based, mice.
For data set [3], the system named is L. major promastigotes. As to the kind of experiment: Promastigote growth inhibition. The data set is classed as cell-based, Leishmania major. In short, it runs like this: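 Stationary-phase (5 d) L. major MRHO/IR/75/ER promastigotes (1×10^6) were grown at 26 °C in RPMI-1640 with 10% heat-inactivated FCS, pH 7.4. They received TBO (7.8–500 μg/ml) plus 630 nm LED irradiation. MTT at 570 nm was read at 2, 24 and 48 h, as % of untreated OD. IC50 came from dose-response curves, triplicates. SI = macrophage CC50/promastigote IC50.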

Data set [4] relates to L. braziliensis. Conditions: 10 μg/ml TBO; cited from earlier work.
For data set [5], the system named is L. major. Conditions: cited from earlier work.
Data set [6] has as its system L. braziliensis. Conditions: in-vitro; cited from earlier work.

Where two headings read alike, the source gives them in different places.

For the compound `CN(C)c1ccc2nc3ccc(=[N+](C)C)cc-3sc2c1` [MB, methylene blue], the “decrease of parasites viability” value in data set [1] (PDT) is “more than 70%”; in data set [1] (in the dark, higher concentration of MB) it was “up to 50%”.

Consider `Cc1cc2nc3ccc(N(C)C)cc3[s+]c2cc1N.[Cl-]` [TBO, Toluidine Blue O], for which the “toxicity to macrophages compared to glucantime (positive control)” value in data set [2] is on record as “less toxicity”. Besides, in data set [2] (dark group), the “cytotoxicity to J774.A1 macrophages” value is on record as “no cytotoxic”. In addition, the decrease in viability entry in data set [3] (PDT, three highest concentrations, after 24 h) is listed as “more than 70%”. Also, the toxicity to parasites entry in data set [3] (dark group (no PDT), highest concentrations) is listed as “intermediate toxicity”. The parasite viability result in data set [4] is listed as “significantly reduced”.

Take Aluminum phthalocyanine: in data set [5] (10.0μM concentration and 10 J/cm^2 irradiation), the phototoxicity result was “phototoxic”.

For aluminum phthalocyanine tetra sulfonate, the “elimination of parasites by PDT” value in data set [5] (in-vitro) and in data set [6] was “effectively eliminated” each time.
